Data as given in ChEMBL document CHEMBL1142195, “A novel nonnucleoside analogue that inhibits human immunodeficiency virus type 1 isolates resistant to current nonnucleoside reverse transcriptase inhibitors” (Antimicrob Agents Chemother, 2007).
pEC50: −log10 of the molar value. The source made the active and inactive calls. The rule behind the calls is not given here.

What was measured:
[1] = system: Human immunodeficiency virus 1; test: Antiviral activity against HIV1 isolate with RT 101Q, 103N mutation relative to wild type; type: functional
[2] = system: Human immunodeficiency virus 1; test: Antiviral activity against HIV1 isolate with RT 106A mutation relative to wild type; type: functional
Procedure, shortened: (§1)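 Mutant RT clones built in pNL4-3.Luc.R−E− reporter, VSV-G-pseudotyped, single-round infection of HeLa-JC53 cells (15,000/well, MOI 0.03) with 1:4 serial compound dilutions in DMEM (phenol red-free), 2% FBS, 0.2% final DMSO; 48 h at 37°C, 5% CO2; luciferase chemiluminescence read-out. Fold change in EC50 relative to wild-type virus; mean of two tests.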

[3] = system: Human immunodeficiency virus 1; test: Antiviral activity against HIV1 isolate with RT 108I mutation relative to wild type; type: functional; procedure, shortened: as §1
[4] = system: Human immunodeficiency virus 1; test: Antiviral activity against HIV1 isolate with RT 179G mutation relative to wild type; type: functional; procedure, shortened: as §1
[5] = system: Human immunodeficiency virus 1; test: Antiviral activity against HIV1 isolate with RT 103R, 179D, 188L mutation relative to wild type; type: functional; procedure, shortened: as §1
[6] = system: Human immunodeficiency virus 1; test: Antiviral activity against HIV1 isolate with RT 103N, 106I mutation relative to wild type; type: functional
[7] = system: Human immunodeficiency virus 1; test: Antiviral activity against HIV1 isolate with RT 181I mutation relative to wild type; type: functional; procedure, shortened: as §1
[8] = system: Human immunodeficiency virus 1; test: Antiviral activity against HIV1 isolate with RT 103R, 179D mutation relative to wild type; type: functional; procedure, shortened: as §1
[9] = system: Human immunodeficiency virus 1; test: Antiviral activity against HIV1 isolate with RT 103N, 108I, 225H mutation relative to wild type; type: functional
[10] = system: Human immunodeficiency virus 1; test: Antiviral activity against HIV1 isolate with RT 101R, 103N mutation relative to wild type; type: functional
[11] = system: Human immunodeficiency virus 1; test: Antiviral activity against HIV1 isolate with RT 101Q, 190S mutation relative to wild type; type: functional
[12] = system: Human immunodeficiency virus 1; test: Antiviral activity against HIV1 isolate with RT 98G, 190A mutation relative to wild type; type: functional
Procedure, shortened: (§2)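 VSV-G-pseudotyped pNL4-3.Luc.R−E− molecular clones carrying the RT mutations, single-round infection of HeLa-JC53 cells (15,000/well) at MOI 0.03. Compounds serially diluted 1:4 in DMSO then in phenol red-free DMEM with 2% FBS, final DMSO 0.2%. Incubated 48 h at 37°C, 5% CO2. Luciferase read-out by chemiluminescence gives the EC50. Fold change is relative to wt virus, mean of two tests.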

[13] = system: Human immunodeficiency virus 1; test: Antiviral activity against HIV1 isolate with RT 101Q, 181C, 190S mutation relative to wild type; type: functional
[14] = system: Human immunodeficiency virus 1; test: Antiviral activity against HIV1 isolate with RT 101Q, 181C mutation relative to wild type; type: functional
[15] = system: Human immunodeficiency virus 1; test: Antiviral activity against HIV1 isolate with RT 101H, 190A mutation relative to wild type; type: functional
[16] = system: Human immunodeficiency virus 1; test: Antiviral activity against HIV1 isolate with RT 98G, 188L mutation relative to wild type; type: functional; procedure, shortened: as §1
[17] = system: Human immunodeficiency virus 1; test: Antiviral activity against HIV1 isolate with RT 98G, 103N, 181C mutation relative to wild type; type: functional; procedure, shortened: as §1
[18] = system: Human immunodeficiency virus 1; test: Antiviral activity against HIV1 isolate with RT 103N, 108I, 238T mutation relative to wild type; type: functional
[19] = system: Human immunodeficiency virus 1; test: Antiviral activity against HIV1 isolate with RT 100I, 103N, 108I mutation relative to wild type; type: functional
[20] = system: Human immunodeficiency virus 1; test: Antiviral activity against HIV1 isolate with RT 179A mutation relative to wild type; type: functional; procedure, shortened: as §1
[21] = system: Human immunodeficiency virus 1; test: Antiviral activity against HIV1 isolate with RT 108I, 181C mutation relative to wild type; type: functional; procedure, shortened: as §1
[22] = system: Human immunodeficiency virus 1; test: Antiviral activity against HIV1 isolate with RT 103N, 108I mutation relative to wild type; type: functional
[23] = system: Human immunodeficiency virus 1; test: Antiviral activity against HIV1 isolate with RT 179D mutation relative to wild type; type: functional; procedure, shortened: as §1
[24] = system: Human immunodeficiency virus 1; test: Antiviral activity against HIV1 isolate with RT 103N, 225H mutation relative to wild type; type: functional; procedure, shortened: as §1
[25] = system: Human immunodeficiency virus 1; test: Antiviral activity against HIV1 isolate with RT 190S mutation relative to wild type; type: functional; procedure, shortened: as §1
[26] = system: Human immunodeficiency virus 1; test: Antiviral activity against HIV1 isolate with RT 103N, 181C, 190A mutation relative to wild type; type: functional
[27] = system: Human immunodeficiency virus 1; test: Antiviral activity against HIV1 isolate with RT 181C mutation relative to wild type; type: functional; procedure, shortened: as §1
[28] = system: Human immunodeficiency virus 1; test: Antiviral activity against HIV1 isolate with RT 103N, 181C mutation relative to wild type; type: functional
[29] = system: Human immunodeficiency virus 1; test: Antiviral activity against HIV1 isolate with RT 188H mutation relative to wild type; type: functional; procedure, shortened: as §1
[30] = system: Human immunodeficiency virus 1; test: Antiviral activity against HIV1 isolate with RT 103N, 108I, 181C, 190A mutation relative to wild type; type: functional
[31] = system: Human immunodeficiency virus 1; test: Antiviral activity against HIV1 isolate with RT 238T mutation relative to wild type; type: functional; procedure, shortened: as §1
[32] = system: Human immunodeficiency virus 1; test: Antiviral activity against HIV1 isolate with RT 230L mutation relative to wild type; type: functional; procedure, shortened: as §1
[33] = system: Human immunodeficiency virus 1; test: Antiviral activity against HIV1 isolate with RT 101E, 103N, 190A mutation relative to wild type; type: functional
[34] = system: Human immunodeficiency virus 1; test: Antiviral activity against HIV1 isolate with RT 101N, 103N mutation relative to wild type; type: functional
[35] = Half life in dog at 20 mg/kg, po; type: ADME, organism-based, Canis lupus familiaris; design: dose 20 mg/kg, route oral; details: in vivo
Hepatitis B virus = test: Inhibition of hepatitis B virus replication; type: functional, organism-based
[36] = system: Human immunodeficiency virus 1; test: Inhibition of wild type clade B HIV1 NL4-3; type: functional, organism-based
Procedure, shortened: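 Single-round assay in HeLa-JC53 cells (15,000/well) using VSV-G-pseudotyped pNL4-3.Luc.R−E−-derived virus at MOI 0.03. Compounds serially diluted 1:4 in DMSO then medium (2% FBS; final DMSO 0.2%). Incubated 48 h at 37°C in 5% CO2. Luciferase chemiluminescence read-out; EC50 determined.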

[37] = system: Human immunodeficiency virus 1; test: Antiviral activity against HIV1 isolate with RT Y181C mutation; type: functional, organism-based; procedure, shortened: as §2
[38] = system: Human immunodeficiency virus 1; test: Antiviral activity against HIV1 isolate with RT V106I, Y181C mutation in Hela-JC-53 cells; type: functional
[39] = system: Human immunodeficiency virus 1; test: Antiviral activity against wild type HIV1 NL4-3 in Hela-JC53 cells in the presence of 50% human serum after 48 hrs; type: functional, organism-based; details: Human immunodeficiency virus 1, NL4-3, Hela-JC53, 48 h
Procedure, shortened: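 HeLa-JC53 cells (1.5 × 10^4) infected with VSV-G-pseudotyped NL4-3.Luci.R−E− reporter virus at MOI 0.03, with 1:4 serial compound dilutions. Heat-inactivated human serum added to final 0–50% on a basal 2% FBS medium. Incubated 48 h at 37°C in 5% CO2. Luciferase read-out; EC50 by nonlinear regression.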

[40] = system: Human immunodeficiency virus 1; test: Antiviral activity against HIV1 NL4-3 with Y188L mutation in Hela-JC53 cells in the presence of 5% human serum after 48 hrs; type: functional, organism-based; details: Human immunodeficiency virus 1, NL4-3, Hela-JC53, 48 h
Procedure, shortened: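 VSV-G-pseudotyped Y188L NL4-3.Luci.R−E− virus (MOI 0.03) infecting HeLa-JC53 cells (1.5 × 10^4) in phenol red-free DMEM with 2% FBS. Serially diluted compound was added, then heat-inactivated human serum at final 0, 5, 10, 20, 30, 40 or 50%. Cultures ran 48 h at 37°C in 5% CO2, read by Bright-Glo luciferase chemiluminescence. EC50 was taken by nonlinear regression.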

[41] = system: Human immunodeficiency virus 1; test: Antiviral activity against HIV1 isolate with RT K103N-Y181C mutation; type: functional, organism-based; procedure, shortened: as §2

Question: For `Cc1ccnc2c1NC(=O)c1cccnc1N2C1CC1` [NEVIRAPINE], which Fold change [1] is on record?
Answer: >100

Question: And the Fold change [2]?
Answer: >100

Question: And the Fold change [3]?
Answer: 2.3

Question: And the Fold change [4]?
Answer: 0.1

Question: And the Fold change [5]?
Answer: >100

Question: And the Fold change [6]?
Answer: 122

Question: And the Fold change [7]?
Answer: >100

Question: What about the Fold change [8] of the same molecule?
Answer: 1.3

Question: And the Fold change [9]?
Answer: >100

Question: What about the Fold change [10] of the same molecule?
Answer: >100

Question: And the Fold change [11]?
Answer: >100

Question: And the Fold change [12]?
Answer: >100

Question: What about the Fold change [13] of the same molecule?
Answer: >100

Question: And the Fold change [14]?
Answer: >100

Question: What about the Fold change [15] of the same molecule?
Answer: >100

Question: And the Fold change [16]?
Answer: >100

Question: And the Fold change [17]?
Answer: >100

Question: What about the Fold change [18] of the same molecule?
Answer: >100

Question: And the Fold change [19]?
Answer: >100

Question: What about the Fold change [20] of the same molecule?
Answer: 0.4

Question: And the Fold change [21]?
Answer: >100

Question: And the Fold change [22]?
Answer: >100

Question: And the Fold change [23]?
Answer: 4.2

Question: And the Fold change [24]?
Answer: >100

Question: And the Fold change [25]?
Answer: >100

Question: And the Fold change [26]?
Answer: >100

Question: What about the Fold change [27] of the same molecule?
Answer: >100

Question: What about the Fold change [28] of the same molecule?
Answer: >100

Question: And the Fold change [29]?
Answer: >100

Question: And the Fold change [30]?
Answer: >100

Question: What about the Fold change [31] of the same molecule?
Answer: 100

Question: And the Fold change [32]?
Answer: 46

Question: And the Fold change [33]?
Answer: >100

Question: And the Fold change [34]?
Answer: 32

Question: For `NS(=O)(=O)c1ccc(NC(=O)CSc2nnc(Br)n2-c2ccc(C3CC3)c3ccccc23)c(Cl)c1`, which half-life [35] is on record?
Answer: 3.36 h

Question: What about the Activity (Hepatitis B virus) of the same molecule?
Answer: inactive

Question: What about the Activity [36] of the same molecule?
Answer: Active

Question: What about the Fold change [1] of the same molecule?
Answer: 5.2

Question: What about the Fold change [2] of the same molecule?
Answer: 6

Question: And the Fold change [3]?
Answer: 1.5

Question: What about the Fold change [4] of the same molecule?
Answer: 0.3

Question: And the Fold change [5]?
Answer: >100

Question: What about the Fold change [6] of the same molecule?
Answer: 1.8

Question: And the Fold change [7]?
Answer: 5.4

Question: And the Fold change [8]?
Answer: 0.3

Question: And the Fold change [9]?
Answer: 2.6

Question: What about the Fold change [10] of the same molecule?
Answer: 1.2

Question: And the Fold change [11]?
Answer: 2.4

Question: And the Fold change [12]?
Answer: 16

Question: What about the Fold change [13] of the same molecule?
Answer: >100

Question: And the Fold change [14]?
Answer: 8.9

Question: What about the Fold change [15] of the same molecule?
Answer: 32

Question: What about the Fold change [16] of the same molecule?
Answer: >100

Question: What about the Fold change [17] of the same molecule?
Answer: 4.2

Question: And the Fold change [18]?
Answer: 2.5

Question: What about the Fold change [19] of the same molecule?
Answer: 1.9

Question: And the Fold change [20]?
Answer: 0.6

Question: What about the Fold change [21] of the same molecule?
Answer: 14

Question: What about the Fold change [22] of the same molecule?
Answer: 1.3

Question: What about the Fold change [23] of the same molecule?
Answer: 3.3

Question: And the Fold change [24]?
Answer: 1.6

Question: And the Fold change [25]?
Answer: 3.9

Question: And the Fold change [26]?
Answer: >100

Question: What about the Fold change [27] of the same molecule?
Answer: 10

Question: What about the Fold change [28] of the same molecule?
Answer: 10

Question: What about the pEC50 [37] of the same molecule?
Answer: 9.64

Question: And the Fold change [38]?
Answer: 5.4

Question: And the pEC50 [39]?
Answer: 7.89

Question: And the pEC50 [40]?
Answer: 7.86

Question: And the Fold change [29]?
Answer: 1.6

Question: What about the Fold change [30] of the same molecule?
Answer: >100

Question: What about the Fold change [31] of the same molecule?
Answer: 2.2

Question: And the Fold change [32]?
Answer: 11

Question: And the Fold change [33]?
Answer: 50

Question: And the Fold change [34]?
Answer: 0.6

Question: And the pEC50 [41]?
Answer: 9.64
